# Experimental data from ChEMBL document CHEMBL3632543, “Structural Dissection of Crotalicidin, a Rattlesnake Venom Cathelicidin, Retrieves a Fragment with Antimicrobial and Antitumor Activity” (J Med Chem, 2015).
# The source made the active and inactive calls. The rule behind the calls is not given here. Where a SMILES comes first, the peptide text is derived from it.
# How the values were obtained:
# Jurkat E6.1 [1] = test: Cytotoxicity against human Jurkat E6-1 cells after 4 hrs by cell titer blue dye assay; assay type: functional, cell-based
# Method in brief: (§1)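 Suspension cells (~60 000) were mixed with 2-fold peptide dilutions (0.1–100 μM final) in DMEM/2% FBS, 30 min at 37 °C, 5% CO2. ~10 000 cells per well then received Cell Titer Blue. Resorufin fluorescence (ex 530/em 590 nm) was read at 4 and 24 h; viability relative to medium-only controls; triplicate.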
# Staphylococcus aureus [2] = test: Antibacterial activity against clinical isolate Staphylococcus aureus by microdilution method; assay type: functional
# Method in brief: (§2)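 Strains subcultured at least twice on sheep blood agar and incubated 24 h before testing; inoculum made by direct suspension in saline to 0.5 McFarland turbidity. MIC determined by broth microdilution in Mueller–Hinton broth following CLSI guidelines; gentamicin run as control antibiotic.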
# THP-1 [3] = test: Cytotoxicity against human THP1 cells after 24 hrs by cell titer blue dye assay; assay type: functional, cell-based
# Method in brief: (§3)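 Tumor cells cultured in DMEM with 10% FBS, 37 °C, 5% CO2, kept at 10^5–10^6 cells/mL. About 60 000 cells mixed with 2-fold serial peptide dilutions (final 0.1–100 μM) in DMEM with 2% FBS for 30 min at 37 °C. About 10 000 treated cells per well then got Cell Titer Blue; fluorescence (ex 530, em 590 nm) read 4 and 24 h after dye addition. Viability relative to medium-only controls; triplicate.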
# Streptococcus pyogenes = test: Antibacterial activity against clinical isolate Streptococcus pyogenes by microdilution method; assay type: functional
# Method in brief: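 S. pyogenes isolate subcultured twice on sheep blood agar, incubated 24 h, suspended in saline to 0.5 McFarland. MIC by CLSI broth microdilution in Mueller–Hinton broth supplemented with 5% lysed horse blood; gentamicin control.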
# Escherichia coli [4] = test: Antibacterial activity against Escherichia coli ATCC 25922 by microdilution method; assay type: functional; method in brief: as §2
# U-937 [5] = test: Cytotoxicity against human U937 cells after 4 hrs by cell titer blue dye assay; assay type: functional, cell-based; conditions: for IC50: U-937, 4 h; method in brief: as §3
# [6] = Cytotoxicity against human 1BR3G cells after 24 hrs by cell titer blue dye assay; assay type: cell-based
# Method in brief: (§4)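 1BR3G fibroblasts grown in DMEM/10% FBS, seeded 5000 cells/well, incubated 24 h at 37 °C, then medium swapped for 2% FBS medium with 2-fold peptide dilutions (0.1–100 μM final). After 30 min, Cell Titer Blue dye was added; fluorescence (ex 530/em 590 nm) read 4 and 24 h later. Viability relative to untreated medium controls; triplicate.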
# [7] = Toxicity in human erythrocytes assessed as induction of hemolysis up to 400 uM incubated for 30 mins by microplate reader assay; assay type: cell-based, Erythrocyte; conditions: read-out: Activity
# Method in brief: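 Fresh human blood collected in EDTA; erythrocytes washed three times in PBS. Mixed 1:1 with 2-fold serial peptide dilutions to final 4% (v/v) cells and 0.1–400 μM peptide. Incubated 30 min at 37 °C with gentle agitation, then centrifuged; supernatant A540 measured. Percent hemolysis scaled between untreated cells and 1% Triton X-100; triplicate.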
# [8] = Cytotoxicity against human 1BR3G cells after 4 hrs by cell titer blue dye assay; assay type: cell-based; method in brief: as §4
# Pseudomonas aeruginosa [9] = test: Antibacterial activity against clinical isolate Pseudomonas aeruginosa by microdilution method; assay type: functional; method in brief: as §2
# Acinetobacter baumannii = test: Antibacterial activity against clinical isolate Acinetobacter baumannii by microdilution method; assay type: functional
# Method in brief: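 A. baumannii clinical isolate subcultured at least twice on sheep blood agar, 24 h incubation before testing; saline suspension adjusted to 0.5 McFarland. Broth microdilution MIC in Mueller–Hinton broth per CLSI; gentamicin as control antibiotic.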
# Enterococcus faecalis [10] = test: Antibacterial activity against clinical isolate Enterococcus faecalis by microdilution method; assay type: functional; method in brief: as §2
# Escherichia coli [11] = test: Antibacterial activity against clinical isolate Escherichia coli by microdilution method; assay type: functional; method in brief: as §2
# [12] = Half life in human serum at 1 mM incubated for 24 hrs by LC-MS analysis; assay type: ADME, cell-free
# Method in brief: (§5)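 Human serum combined with equal volume of 1 mM aqueous peptide stock, incubated 24 h at 37 °C with gentle swirling. Aliquots taken at 0, 1, 5, 10, 30, 120, 360 and 1440 min, quenched with 15% trichloroacetic acid for 30 min at 4 °C, and centrifuged to remove serum proteins. Remaining peptide followed by LC-MS.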
# HeLa S3 = test: Cytotoxicity against human HeLaS3 cells after 24 hrs by cell titer blue dye assay; assay type: functional, cell-based; method in brief: as §3
# Jurkat E6.1 [13] = test: Cytotoxicity against human Jurkat E6-1 cells after 24 hrs by cell titer blue dye assay; assay type: functional, cell-based; method in brief: as §1
# U-937 [14] = test: Cytotoxicity against human U937 cells after 24 hrs by cell titer blue dye assay; assay type: functional, cell-based; method in brief: as §3
# Pseudomonas aeruginosa [15] = test: Antibacterial activity against Pseudomonas aeruginosa ATCC 27853 by microdilution method; assay type: functional; method in brief: as §2
# [16] = Toxicity in human erythrocytes assessed as induction of hemolysis at 100 uM incubated for 30 mins by microplate reader assay; assay type: cell-based, Erythrocyte; conditions: read-out: Activity
# Method in brief: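 Fresh human blood erythrocytes, PBS-washed, were incubated as a 4% (v/v) final suspension with peptide (0.1–400 μM final) for 30 min at 37 °C with gentle agitation. After centrifugation, hemoglobin in the supernatant was read at A540. Percent hemolysis was calculated against 1% Triton X-100 (positive) and untreated cells; triplicate.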
# Klebsiella pneumoniae = test: Antibacterial activity against clinical isolate Klebsiella pneumoniae by microdilution method; assay type: functional; method in brief: as §2
# Enterococcus faecalis [17] = test: Antibacterial activity against Enterococcus faecalis ATCC 29212 by microdilution method; assay type: functional; method in brief: as §2
# HL-60 [18] = test: Cytotoxicity against human HL60 cells after 24 hrs by cell titer blue dye assay; assay type: functional, cell-based; method in brief: as §1
# THP-1 [19] = test: Cytotoxicity against human THP1 cells after 4 hrs by cell titer blue dye assay; assay type: functional, cell-based; conditions: for IC50: THP-1, 4 h; method in brief: as §3
# Staphylococcus aureus [20] = test: Antibacterial activity against Staphylococcus aureus ATCC 29213 by microdilution method; assay type: functional; method in brief: as §2
# [21] = Cytotoxicity against human HeLaS3 cells after 4 hrs by cell titer blue dye assay; assay type: functional, cell-based; conditions: HeLa S3, 4 h; method in brief: as §3
# HL-60 [22] = test: Cytotoxicity against human HL60 cells after 4 hrs by cell titer blue dye assay; assay type: functional, cell-based; method in brief: as §1
# [23] = Drug degradation in human serum at 1 mM after 24 hrs by LC-MS analysis; assay type: ADME, cell-free; conditions: read-out: Drug degradation; method in brief: as §5
# [24] = Cytotoxicity against human 1BR3G cells assessed as reduction of cell viability at 100 uM after 24 hrs by cell titer blue dye assay; assay type: cell-based
# Method in brief: (§6)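 1BR3G human fibroblasts grown in DMEM with 10% FBS at 37 °C, 5% CO2; 5000 cells/well seeded for 24 h, then medium swapped for DMEM with 2% FBS holding 2-fold serial peptide dilutions (final 0.1–100 μM). After 30 min, Cell Titer Blue added; fluorescence (ex 530, em 590 nm) read 4 and 24 h after dye addition. Viability relative to 2% FBS medium-only controls; triplicate.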
# [25] = Cytotoxicity against human 1BR3G cells assessed as reduction of cell viability at 100 uM after 4 hrs by cell titer blue dye assay; assay type: cell-based; method in brief: as §6
# [26] = Metabolic stability in human serum assessed as compound remaining at 1 mM after 24 hrs by LC-MS analysis; assay type: ADME, cell-free; conditions: read-out: Stability; method in brief: as §5
Compound,MIC (Staphylococcus aureus [2]),Activity (THP-1 [3]),MIC (Streptococcus pyogenes),MIC (Escherichia coli [4]),IC50 (U-937 [5]),hemolysis at 0.5 h [7],MIC (Pseudomonas aeruginosa [9]),MIC (Acinetobacter baumannii),MIC (Enterococcus faecalis [10]),MIC (Escherichia coli [11]),half-life at 1000 µM [12],Activity (HeLa S3),Activity (Jurkat E6.1 [13]),Activity (U-937 [14]),MIC (Pseudomonas aeruginosa [15]),MIC (Klebsiella pneumoniae),MIC (Enterococcus faecalis [17]),Activity (HL-60 [18]),MIC (Staphylococcus aureus [20]),IC50 [21],other results
CC[C@H](C)[C@H](NC(=O)[C@H](CCCCN)NC(=O)[C@H](CCCCN)NC(=O)[C@H](CC(C)C)NC(=O)[C@H](CCCNC(=N)N)NC(=O)[C@H](CCCCN)NC(=O)[C@H](CCCCN)NC(=O)[C@@H](NC(=O)[C@H](CO)NC(=O)[C@H](CCCCN)NC(=O)[C@H](CCCCN)NC(=O)[C@@H](NC(=O)[C@H](CCCCN)NC(=O)[C@H](CCCCN)NC(=O)[C@H](Cc1ccccc1)NC(=O)[C@H](Cc1ccccc1)NC(=O)[C@H](CCCCN)NC(=O)[C@H](CCCCN)NC(=O)[C@H](Cc1ccccc1)NC(=O)[C@H](CCCNC(=N)N)NC(=O)[C@@H](N)CCCCN)C(C)C)C(C)C)C(=O)N[C@@H](Cc1ccccc1)C(=O)N[C@@H](CCCCN)C(=O)N[C@@H](CCCCN)C(=O)N1CCC[C@H]1C(=O)N[C@@H](CCSC)C(=O)N[C@H](C(=O)N[C@H](C(=O)NCC(=O)N[C@H](C(=O)N[C@H](C(=O)N[C@H](C(=O)N1CCC[C@H]1C(=O)N[C@@H](Cc1ccccc1)C(N)=O)[C@@H](C)CC)[C@H](C)O)C(C)C)[C@@H](C)CC)C(C)C,7.7 µM,Active,3.8 µM,0.06 µM,< 1 µM,33%,3.8 µM,3.8 µM,31 µM,3.8 µM,1.18 h,Active,Active,Active,0.24 µM,1.9 µM,7.7 µM,Active,7.7 µM,< 1 µM,"IC50 (Jurkat E6.1 [1]; Jurkat E6.1, 4 h): > 12.5 µM; Activity [6]: Toxic; IC50 [8]: 6.25 µM; hemolysis at 0.5 h, 100 µM [16]: 7%; IC50 (THP-1 [19]): 1.56 µM; IC50 (HL-60 [22]; HL-60, 4 h): > 12.5 µM"
CC(C)[C@H](NC(=O)[C@H](CO)NC(=O)[C@H](CCCCN)NC(=O)[C@H](CCCCN)NC(=O)[C@@H](NC(=O)[C@H](CCCCN)NC(=O)[C@H](CCCCN)NC(=O)[C@H](Cc1ccccc1)NC(=O)[C@H](Cc1ccccc1)NC(=O)[C@H](CCCCN)NC(=O)[C@H](CCCCN)NC(=O)[C@H](Cc1ccccc1)NC(=O)[C@H](CCCNC(=N)N)NC(=O)[C@@H](N)CCCCN)C(C)C)C(N)=O (H-KRFKKFFKKVKKSV-NH2),71 µM,inactive,36 µM,71 µM,,7%,71 µM,71 µM,71 µM,71 µM,0.35 h,Active,inactive,inactive,71 µM,71 µM,71 µM,inactive,71 µM,> 10 µM,"Activity (Jurkat E6.1 [1]): inactive; Activity (U-937 [5]): inactive; metabolised at 24 h, 1000 µM [23]: 100%; Activity [24]: Non-toxic; Activity (THP-1 [19]): inactive; Activity (HL-60 [22]): inactive; Activity [25]: 20%"
GENTAMICIN,0.5 µM,,17 µM,1 µM,,,17 µM,17 µM,34 µM,34 µM,,,,,2.1 µM,4.2 µM,17 µM,,0.5 µM,,
CC[C@H](C)[C@H](NC(=O)[C@H](CCCCN)NC(=O)[C@H](CCCCN)NC(=O)[C@H](CC(C)C)NC(=O)[C@H](CCCNC(=N)N)NC(=O)[C@H](CCCCN)NC(=O)[C@@H](N)CCCCN)C(=O)N[C@@H](Cc1ccccc1)C(=O)N[C@@H](CCCCN)C(=O)N[C@@H](CCCCN)C(=O)N1CCC[C@H]1C(=O)N[C@@H](CCSC)C(=O)N[C@H](C(=O)N[C@H](C(=O)NCC(=O)N[C@H](C(=O)N[C@H](C(=O)N[C@H](C(=O)N1CCC[C@H]1C(=O)N[C@@H](Cc1ccccc1)C(N)=O)[C@@H](C)CC)[C@H](C)O)C(C)C)[C@@H](C)CC)C(C)C,54 µM,Active,3.4 µM,0.11 µM,6.25 µM,7%,27 µM,1.7 µM,54 µM,3.4 µM,12.8 h,Active,,Active,27 µM,3.4 µM,54 µM,,54 µM,1 µM,"remaining at 24 h, 1000 µM [26]: 10%; Activity [24]: Non-toxic; IC50 (THP-1 [19]): 25 µM; Activity [25]: 20%"
